# Screening results deposited in PubChem BioAssay by Broad Institute.
# INS-1E ATP HTS = preserves ATP levels in cytokine-treated INS-1E cells; INS-1E cytokine-induced death, ATP luminescence, 48 h; normalised: neutral wells 0, positive control 100; protection from cytokine-induced ATP loss, % at 10 µM; actives 0.1% (n = 20,000);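 active = mean replicate protection from cytokine-induced ATP loss at least 50% and at least 75% of replicates each reaching 50%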
#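 Assay system: INS-1E rat insulinoma cells. Amount: 8000 cells per well. Medium: phenol-red-free RPMI with 5% fetal bovine serum. Reagent: IL-1β, TNF-α and IFN-γ cytokine mix. Doses: one compound concentration, pin transfer. Schedule: 48 h co-treatment, 10 min post-lysis read. Detection: CellTiter-Glo luminescence measuring cellular ATP.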
# A1 apoptosis 2 = compounds inhibiting A1, read as caspase activation. MEF A1-2A-BIM cells, caspase-Glo luminescence, 3 h; percent of clofoctol response, DMSO zero. caspase activation, % (concentration not given with the values). 24,000 tested, under 10 active. AID 2465; in the data active = caspase activation above about 5.9%
#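 Material: A1-2A-BIM-expressing MEF cells. Buffer or medium: RPMI-1640 plus 10% FBS. Incubation: cells settled overnight, compound exposure 3 h at 37 °C, 5% CO2. Signal: Caspase-Glo 3/7 luminescence, 1 h at room temperature.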
# T cruzi HTS = intracellular Trypanosoma cruzi inhibition. intracellular Trypanosoma cruzi in host cells, plate reader. activity score (inhibition), % at 5.01 µM. actives 4.9% (n = 22,000); in the data active = activity score above about 55%;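 note: parasites and compound incubated about four days before reading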
# Hits are given with their value; – = inactive; · = no result given. This is one part of a sample in which hits are shown more often than they occur.
SMILES,INS-1E ATP HTS,A1 apoptosis 2,T cruzi HTS
O=C(N/N=C/c1cc2ccccc2n1S(=O)(=O)c1ccccc1)c1ccccn1,–,–,–
COc1ccc(NC(=O)Nc2ccc3c(c2)CC(=O)N([C@H](C)CO)C[C@H](C)[C@@H](CN(C)Cc2ccc(-c4ccccc4)cc2)O3)cc1,·,–,·
COc1ccccc1CN(C)C[C@@H]1OCc2cn(nn2)CCCC(=O)N([C@@H](C)CO)C[C@H]1C,·,–,–
C[C@@H]1CN([C@@H](C)CO)C(=O)Cc2cc(NC(=O)NC3CCCCC3)ccc2O[C@@H]1CN(C)Cc1ccc(Cl)c(Cl)c1,–,·,–
Cc1ccc(F)cc1S(=O)(=O)N[C@@H]1CCN(Cc2ccc(C(F)(F)F)cc2)C1,·,–,·
O=C(O)CCCCCCC(=O)N/N=C/c1cc(Br)cs1,–,·,–
N#Cc1ccc(/C=N/NC(=O)c2ccccn2)cc1,–,–,–
C[C@@H]1CN([C@H](C)CO)C(=O)Cc2cc(NC(=O)c3ccncc3)ccc2O[C@H]1CN(C)S(=O)(=O)c1ccc(Cl)cc1,–,–,–
C[C@@H]1CCCCO[C@H](CN(C)C(=O)Nc2ccc3c(c2)OCO3)[C@@H](C)CN([C@H](C)CO)C(=O)c2cc(NC(=O)Nc3ccc(C(F)(F)F)cc3)ccc2O1,–,·,76
COc1cc(/C=N/NC(=O)c2cccc(C(=O)NO)c2)c(Br)cc1O,–,–,–
C[C@@H]1CN([C@H](C)CO)C(=O)Cc2cc(NS(=O)(=O)c3ccccc3)ccc2O[C@@H]1CN(C)Cc1ccc(C(F)(F)F)cc1,–,–,59.0
C[C@@H]1CN([C@H](C)CO)C(=O)Cc2cc(NS(=O)(=O)c3ccc(F)cc3)ccc2O[C@H]1CN(C)Cc1ccc(Cl)c(Cl)c1,–,·,77
CCOc1cc(/C=N/NC(=O)c2cccc(C(=O)NO)c2)ccc1O,–,·,–
Cc1ccc(S(=O)(=O)Nc2ccc3c(c2)CC(=O)N([C@H](C)CO)C[C@@H](C)[C@@H](CN(C)Cc2ccc(Cl)c(Cl)c2)O3)cc1,–,·,71
O=C(N/N=C/c1ccc2c(c1)OCCO2)c1ccccn1,–,–,–
Cc1noc(C)c1S(=O)(=O)Nc1ccc2c(c1)CC(=O)N([C@@H](C)CO)C[C@H](C)[C@H](CN(C)Cc1ccc(Cl)c(Cl)c1)O2,–,·,–
C[C@H](CO)N1C[C@H](C)[C@H](CN(C)Cc2ccc(C(=O)Nc3ccccc3N)cc2)Oc2ccc(NS(=O)(=O)c3ccc(Cl)cc3)cc2CC1=O,–,·,59.9
C[C@@H]1CN([C@H](C)CO)C(=O)Cc2cc(NC(=O)Nc3ccc(C(F)(F)F)cc3)ccc2O[C@@H]1CN(C)Cc1ccccc1,–,·,69
C[C@@H]1CN([C@@H](C)CO)C(=O)Cc2cc(NC(=O)Nc3ccc(C(F)(F)F)cc3)ccc2O[C@@H]1CN(C)Cc1ccccc1,–,·,58
C[C@H](CO)N1C[C@H](C)[C@@H](CN(C)Cc2ccc3c(c2)OCO3)Oc2ccc(NC(=O)CCCCCC(=O)Nc3ccccc3N)cc2C1=O,–,–,–
O=C(CCCCCC(=O)N/N=C/c1ccccn1)NO,·,–,·
O=C(O)CCCCCCC(=O)N/N=C/c1ccccc1[N+](=O)[O-],–,–,–
C[C@H](CO)N1C[C@H](C)[C@@H](CN(C)S(=O)(=O)c2ccc(F)cc2)Oc2c(NC(=O)Nc3ccc(C(F)(F)F)cc3)cccc2C1=O,–,–,57
C[C@H]1CN([C@@H](C)CO)C(=O)Cc2cc(NC(=O)Nc3ccccc3)ccc2O[C@H]1CN(C)Cc1ccc(-c2ccccc2)cc1,–,–,–
C[C@@H]1CN([C@@H](C)CO)C(=O)c2cc(NC(=O)Nc3ccccc3)ccc2O[C@@H](C)CCCCO[C@@H]1CN(C)Cc1ccc(C(F)(F)F)cc1,·,–,·
SMILES,INS-1E ATP HTS,A1 apoptosis 2,T cruzi HTS
C[C@@H]1CN([C@H](C)CO)C(=O)c2cccc(NC(=O)Nc3ccc4c(c3)OCO4)c2O[C@@H]1CN(C)Cc1ccc(C(=O)Nc2ccccc2N)cc1,–,·,68
C[C@H](CO)N1C[C@H](C)[C@@H](CN(C)Cc2ccc3c(c2)OCO3)Oc2ccc(N(C)C)cc2CC1=O,·,–,·
C[C@@H]1CN([C@H](C)CO)C(=O)c2cccc(NC(=O)c3ccncc3)c2O[C@H]1CN(C)Cc1ccncc1,–,–,–
Cc1ccc(S(=O)(=O)Nc2ccc3c(c2)CC(=O)N([C@H](C)CO)C[C@@H](C)[C@@H](CN(C)S(=O)(=O)c2cccs2)O3)cc1,–,–,68
O=C(NO)c1cccc(C(=O)N/N=C/c2ccc(O)c(F)c2)c1,–,·,–
COc1cc(Br)cc(/C=N/NC(=O)c2cccc(C(=O)NO)c2)c1O,–,–,–
O=C(N/N=C/c1ccc(O)cc1Br)c1ccccn1,–,–,–
Cc1ccc(S(=O)(=O)Nc2ccc3c(c2)CC(=O)N([C@H](C)CO)C[C@@H](C)[C@H](CN(C)Cc2ccc(Cl)c(Cl)c2)O3)cc1,–,·,65
C[C@H](CO)N1C[C@H](C)[C@H](CN(C)Cc2cccc(C(F)(F)F)c2)Oc2ncc(Br)cc2C1=O,·,–,–
COc1ccc(NC(=O)Nc2ccc3c(c2)CC(=O)N([C@@H](C)CO)C[C@H](C)[C@H](CN(C)Cc2ccc(Cl)c(Cl)c2)O3)cc1,–,·,64
C[C@@H]1CN([C@H](C)CO)C(=O)Cc2cc(NC(=O)Nc3ccc4c(c3)OCO4)ccc2O[C@H]1CN(C)Cc1ccc(-c2ccccc2)cc1,–,·,72
C[C@@H]1CN([C@@H](C)CO)C(=O)Cc2cc(N(C)C)ccc2O[C@@H]1CN(C)Cc1ccc(C(F)(F)F)cc1,–,–,–
C[C@@H]1CN([C@H](C)CO)C(=O)Cc2cc(NC(=O)Nc3ccc(F)cc3)ccc2O[C@H]1CN(C)Cc1ccc(-c2ccccc2)cc1,–,–,74
C=CC1c2cc(O)c(OC)cc2CCN1Cc1cc2c(cc1Br)OCO2 (centres undefined),·,–,·
C[C@H](CO)N1C[C@H](C)[C@H](CN(C)Cc2ccc(Cl)c(Cl)c2)Oc2c(NC(=O)c3ccncc3)cccc2C1=O,–,–,56
Cc1ccc(F)cc1S(=O)(=O)N[C@@H]1CCN(Cc2ccc3c(c2)OCO3)C1,·,–,·
